{
  "source": "ChEMBL document CHEMBL4689842",
  "about": "“EUbOPEN Chemogenomics Library wave 1” (2021)",
  "system": "Fibroblast",
  "assay": "Multiplex assay against human fibroblast",
  "type": "toxicity, cell-based",
  "how_it_was_run": "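Cells stained live at seeding with Hoechst33342, BioTracker Green Microtubule Cytoskeleton Dye, MitoTracker Red and Annexin V Alexa Fluor 680 were imaged on a CQ1 microscope at 37°C and 5% CO2 after compound addition. Their classification by CellPathfinder machine-learning gating ran from Hoechst high-intensity objects versus normal cells, to healthy, pyknosed or fragmented nuclei among normal cells, to mitotic or apoptotic among pyknosed cells. Tubulin, mitochondrial-mass and membrane-permeability phenotypes are per cents of healthy-nucleus cells.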",
  "key": {"[1]": {"settings": "12 h, 1 µM, compound concentration 1 uM, replicate 1"}, "[2]": {"settings": "12 h, 1 µM, compound concentration 1 uM, replicate 2"}, "[3]": {"settings": "12 h, 10 µM, compound concentration 10 uM, replicate 1"}, "[4]": {"settings": "12 h, 10 µM, compound concentration 10 uM, replicate 2"}, "[5]": {"settings": "24 h, 1 µM, compound concentration 1 uM, replicate 1"}, "[6]": {"settings": "24 h, 1 µM, compound concentration 1 uM, replicate 2"}, "[7]": {"settings": "24 h, 10 µM, compound concentration 10 uM, replicate 1"}},
  "data": [
    {"smiles": "CC(C)[C@H](CO)Nc1nc(Nc2cccc(Cl)c2)c2ncn(C(C)C)c2n1", "note": "[PURVALANOLA]", "values": [
      {"measurement": "Population Apoptotic (%)", "setting": "[1]", "result": 65, "unit": "%"},
      {"measurement": "Population Fragmented Nuclei (%)", "setting": "[1]", "result": 30, "unit": "%"},
      {"measurement": "Population Healthy Nuclei (%)", "setting": "[1]", "result": 39, "unit": "%"},
      {"measurement": "Population Hoechst High Intensity Objects (%)", "setting": "[1]", "result": 17, "unit": "%"},
      {"measurement": "Population Membrane Permeable-Phenotype (%)", "setting": "[1]", "result": 20, "unit": "%"},
      {"measurement": "Population Mitochondria Different-Phenotype (%)", "setting": "[1]", "result": 7, "unit": "%"},
      {"measurement": "Population Mitotic Cells (%)", "setting": "[1]", "result": 35, "unit": "%"},
      {"measurement": "Population Normal (%)", "setting": "[1]", "result": 82, "unit": "%"},
      {"measurement": "Population Pyknosed Nuclei (%)", "setting": "[1]", "result": 30, "unit": "%"},
      {"measurement": "Population Tubulin-Different-Phenotype (%)", "setting": "[1]", "result": 48, "unit": "%"},
      {"measurement": "Total Cell Count", "setting": "[1]", "result": 241},
      {"measurement": "Population Apoptotic (%)", "setting": "[2]", "result": 50, "unit": "%"},
      {"measurement": "Population Fragmented Nuclei (%)", "setting": "[2]", "result": 8, "unit": "%"},
      {"measurement": "Population Healthy Nuclei (%)", "setting": "[2]", "result": 88, "unit": "%"},
      {"measurement": "Population Hoechst High Intensity Objects (%)", "setting": "[2]", "result": 10, "unit": "%"},
      {"measurement": "Population Membrane Permeable-Phenotype (%)", "setting": "[2]", "result": 7, "unit": "%"},
      {"measurement": "Population Mitochondria Different-Phenotype (%)", "setting": "[2]", "result": 21, "unit": "%"},
      {"measurement": "Population Mitotic Cells (%)", "setting": "[2]", "result": 50, "unit": "%"},
      {"measurement": "Population Normal (%)", "setting": "[2]", "result": 89, "unit": "%"},
      {"measurement": "Population Pyknosed Nuclei (%)", "setting": "[2]", "result": 3, "unit": "%"},
      {"measurement": "Population Tubulin-Different-Phenotype (%)", "setting": "[2]", "result": 15, "unit": "%"},
      {"measurement": "Total Cell Count", "setting": "[2]", "result": 111},
      {"measurement": "Population Apoptotic (%)", "setting": "[3]", "result": 65, "unit": "%"},
      {"measurement": "Population Fragmented Nuclei (%)", "setting": "[3]", "result": 24, "unit": "%"},
      {"measurement": "Population Healthy Nuclei (%)", "setting": "[3]", "result": 38, "unit": "%"},
      {"measurement": "Population Hoechst High Intensity Objects (%)", "setting": "[3]", "result": 17, "unit": "%"},
      {"measurement": "Population Membrane Permeable-Phenotype (%)", "setting": "[3]", "result": 10, "unit": "%"},
      {"measurement": "Population Mitochondria Different-Phenotype (%)", "setting": "[3]", "result": 54, "unit": "%"},
      {"measurement": "Population Mitotic Cells (%)", "setting": "[3]", "result": 34, "unit": "%"},
      {"measurement": "Population Normal (%)", "setting": "[3]", "result": 82, "unit": "%"},
      {"measurement": "Population Pyknosed Nuclei (%)", "setting": "[3]", "result": 36, "unit": "%"},
      {"measurement": "Population Tubulin-Different-Phenotype (%)", "setting": "[3]", "result": 95, "unit": "%"},
      {"measurement": "Total Cell Count", "setting": "[3]", "result": 143},
      {"measurement": "Population Apoptotic (%)", "setting": "[4]", "result": 83, "unit": "%"},
      {"measurement": "Population Fragmented Nuclei (%)", "setting": "[4]", "result": 13, "unit": "%"},
      {"measurement": "Population Healthy Nuclei (%)", "setting": "[4]", "result": 79, "unit": "%"},
      {"measurement": "Population Hoechst High Intensity Objects (%)", "setting": "[4]", "result": 7, "unit": "%"},
      {"measurement": "Population Membrane Permeable-Phenotype (%)", "setting": "[4]", "result": 23, "unit": "%"},
      {"measurement": "Population Mitochondria Different-Phenotype (%)", "setting": "[4]", "result": 95, "unit": "%"},
      {"measurement": "Population Mitotic Cells (%)", "setting": "[4]", "result": 16, "unit": "%"},
      {"measurement": "Population Normal (%)", "setting": "[4]", "result": 92, "unit": "%"},
      {"measurement": "Population Pyknosed Nuclei (%)", "setting": "[4]", "result": 6, "unit": "%"},
      {"measurement": "Population Tubulin-Different-Phenotype (%)", "setting": "[4]", "result": 98, "unit": "%"},
      {"measurement": "Total Cell Count", "setting": "[4]", "result": 66},
      {"measurement": "Population Apoptotic (%)", "setting": "[5]", "result": 48, "unit": "%"},
      {"measurement": "Population Fragmented Nuclei (%)", "setting": "[5]", "result": 32, "unit": "%"},
      {"measurement": "Population Healthy Nuclei (%)", "setting": "[5]", "result": 49, "unit": "%"},
      {"measurement": "Population Hoechst High Intensity Objects (%)", "setting": "[5]", "result": 18, "unit": "%"},
      {"measurement": "Population Membrane Permeable-Phenotype (%)", "setting": "[5]", "result": 24, "unit": "%"},
      {"measurement": "Population Mitochondria Different-Phenotype (%)", "setting": "[5]", "result": 7, "unit": "%"},
      {"measurement": "Population Mitotic Cells (%)", "setting": "[5]", "result": 51, "unit": "%"},
      {"measurement": "Population Normal (%)", "setting": "[5]", "result": 81, "unit": "%"},
      {"measurement": "Population Pyknosed Nuclei (%)", "setting": "[5]", "result": 18, "unit": "%"},
      {"measurement": "Population Tubulin-Different-Phenotype (%)", "setting": "[5]", "result": 60, "unit": "%"},
      {"measurement": "Total Cell Count", "setting": "[5]", "result": 248},
      {"measurement": "Population Apoptotic (%)", "setting": "[6]", "result": 60, "unit": "%"},
      {"measurement": "Population Fragmented Nuclei (%)", "setting": "[6]", "result": 8, "unit": "%"},
      {"measurement": "Population Healthy Nuclei (%)", "setting": "[6]", "result": 83, "unit": "%"},
      {"measurement": "Population Hoechst High Intensity Objects (%)", "setting": "[6]", "result": 6, "unit": "%"},
      {"measurement": "Population Membrane Permeable-Phenotype (%)", "setting": "[6]", "result": 5, "unit": "%"},
      {"measurement": "Population Mitochondria Different-Phenotype (%)", "setting": "[6]", "result": 23, "unit": "%"},
      {"measurement": "Population Mitotic Cells (%)", "setting": "[6]", "result": 40, "unit": "%"},
      {"measurement": "Population Normal (%)", "setting": "[6]", "result": 93, "unit": "%"},
      {"measurement": "Population Pyknosed Nuclei (%)", "setting": "[6]", "result": 8, "unit": "%"},
      {"measurement": "Population Tubulin-Different-Phenotype (%)", "setting": "[6]", "result": 9, "unit": "%"},
      {"measurement": "Total Cell Count", "setting": "[6]", "result": 157},
      {"measurement": "Population Apoptotic (%)", "setting": "[7]", "result": 72, "unit": "%"},
      {"measurement": "Population Fragmented Nuclei (%)", "setting": "[7]", "result": 26, "unit": "%"},
      {"measurement": "Population Healthy Nuclei (%)", "setting": "[7]", "result": 47, "unit": "%"},
      {"measurement": "Population Hoechst High Intensity Objects (%)", "setting": "[7]", "result": 20, "unit": "%"},
      {"measurement": "Population Membrane Permeable-Phenotype (%)", "setting": "[7]", "result": 16, "unit": "%"},
      {"measurement": "Population Mitochondria Different-Phenotype (%)", "setting": "[7]", "result": 63, "unit": "%"}
    ]}
  ]
}
